Shown are actives, neighbours in structure and some others; about 2.3% of the full set was active somewhere.
OXTR ag: human OXTR agonists, primary screen, fluorescence, CHO-OTR cells, Fluo-8 calcium. Oxytocin receptor (Homo sapiens), P30559. Fluo-8 calcium fluorescence; normalized: DMSO 0%, oxytocin 100%. activation, % at 3 µM. hit rate 0.32% among 320,000. AID 2435, 2010;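 active means activation above the mean of all tested compounds plus 3 SD, cutoff set per screening run, cut at about 20% in these data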;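 further: peak over basal fluorescence ratio from a 100 s FLIPR kinetic read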
Target sequence (P30559 whole entry, looked up): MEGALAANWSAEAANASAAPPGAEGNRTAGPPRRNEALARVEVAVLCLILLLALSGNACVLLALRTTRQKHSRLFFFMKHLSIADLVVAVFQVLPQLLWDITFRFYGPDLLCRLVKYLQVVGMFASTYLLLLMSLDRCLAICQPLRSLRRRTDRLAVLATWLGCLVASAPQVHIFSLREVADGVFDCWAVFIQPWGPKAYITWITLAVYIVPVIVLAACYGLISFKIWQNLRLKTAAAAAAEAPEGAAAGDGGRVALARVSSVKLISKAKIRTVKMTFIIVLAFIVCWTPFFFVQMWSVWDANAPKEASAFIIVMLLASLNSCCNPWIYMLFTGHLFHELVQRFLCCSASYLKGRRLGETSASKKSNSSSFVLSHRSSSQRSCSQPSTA
OXTR potentiator: human OXTR potentiators, primary screen, fluorescence, CHO-OTR cells, Fluo-8 calcium; AID 2445, 2010; Fluo-8 calcium fluorescence, potentiator mode; 0% = oxytocin EC15, 100% = EC100; hit rate 0.061% among 320,000; activation, % at 3 µM; Oxytocin receptor (Homo sapiens), P30559;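 active means activation above that plate's cutoff, the mean activation of tested compounds plus 3 SD, cut at about 6.6% in these data, passing the limit was not always enough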;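 further: 100% uses oxytocin at 75 nM as the full agonist control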
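System: human OTR in CHO cells / Also added: sub-maximal oxytocin, roughly EC15 / Control set: EC15 oxytocin low, 75 nM oxytocin high / Schedule: 6 min compound pre-incubation at room temperature, 100 s kinetic read / Compound: single-point 3.0 µM / Replication: singlicate / Technique: Fluo-8 calcium dye fluorescence / Read-out basis: % activation of max/min ratio relative to oxytocin controls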
TAAR1 ag: human TAAR1 agonists, primary screen, Fluo-8 calcium fluorescence, CHO RD-HGA16 cells; vehicle wells 0%, saturating PEA agonist 100%; AID 624467, 2012; hit rate 0.99% among 360,000; activation, % at 3 µM;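 active means activation above the mean activation of all test compounds in the run plus 3 SD, cut at about 38% in these data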
Target sequence (Q96RJ0 whole entry, looked up): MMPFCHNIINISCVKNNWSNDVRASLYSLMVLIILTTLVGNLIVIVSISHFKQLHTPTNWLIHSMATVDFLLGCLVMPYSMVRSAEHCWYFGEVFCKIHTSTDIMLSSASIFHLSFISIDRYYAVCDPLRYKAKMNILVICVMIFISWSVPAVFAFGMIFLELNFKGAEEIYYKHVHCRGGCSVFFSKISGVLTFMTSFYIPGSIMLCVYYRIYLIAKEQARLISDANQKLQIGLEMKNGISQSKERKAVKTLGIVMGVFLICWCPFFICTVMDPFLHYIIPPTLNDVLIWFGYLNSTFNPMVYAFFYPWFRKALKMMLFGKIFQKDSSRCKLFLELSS
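Test system: RD-HGA16 (CHO) cells co-expressing Gα16 and hTAAR1 / Benchmarks: DMSO vehicle as 0%, PEA at EC100 as 100% / Repeats: no replicates (n 1) / Measure: % activation from peak over basal fluorescence ratio, DMSO-to-PEA scaled / Timing: 17-24 h plating, Fluo-8 75 min 37 °C, 30 min RT / Technique: kinetic Fluo-8 calcium fluorescence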
TAAR1 antagonist: human TAAR1 antagonists, primary screen, Fluo-8 calcium fluorescence, CHO RD-HGA16 cells. AID 624466, 2012. antagonist. hit rate 1.5% among 360,000. inhibition, % at 3 µM;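 active means inhibition above a per-plate cutoff, the mean inhibition of test compounds on that plate plus 3 SD, cut at about 49% in these data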;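 further: 0% = DMSO plus EC80 beta-PEA response and 100% = DMSO alone without agonist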
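Material: CHO RD-HGA16 cells bearing hTAAR1; compound dosing: one-point dosing, 3 µM nominal final; schedule: dye loading 75 min at 37 °C, then 30 min room temperature; measured by: calcium fluorescence with Fluo-8; control set: vehicle and agonist controls; replication: n of 1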
V1aR counter: agonists of human V1a receptor, primary screen, counter-screen for OXTR agonist project, fluorescence, CHO-V1R cells; Vasopressin V1a receptor (Homo sapiens), P37288; AID 2797, 2010; Fluo-8 calcium fluorescence, agonist mode; 0% DMSO, 100% 3 nM vasopressin; activation, % at 3 µM; hit rate 0.25% among 320,000;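 active means activation above the mean activation of all tested compounds plus 3 SD, per screening run, cut at about 20% in these data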;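 further: signal is peak over basal fluorescence ratio across a 100 second FLIPR read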
nonsel antag count: nonselective antagonists in TAAR1 counter-screen cells, counter-screen for hTAAR1 antagonist project, cell-based, fluorescence, calcium; hit rate 77% among 2,400; AID 651780, 2012; counterscreen cell line, antagonist mode; inhibition, % at 3 µM; shares compounds with TAAR1 antagonist; in the data active means inhibition above about 22%;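 further: CHO-Ga16 host cells stimulated with ATP at an EC80 level; 0% = agonist EC80 plus vehicle and 100% = vehicle without agonist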
TAAR1 antag conf: human TAAR1 antagonists, retest of hits, confirmation, cell-based, fluorescence; inhibition, % at 3 µM; shares compounds with TAAR1 antagonist; hit rate 40% among 2,400; TAAR1-expressing cells, fluorescence antagonist read-out; in the data active means inhibition above about 49%;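 further: CHO-Ga16 host cells challenged with agonist PEA near its EC80; 0% = agonist at EC80 plus vehicle and 100% = vehicle with no agonist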
Ga16 nonsel ag: calcium activation in Ga16-expressing cells, counter-screen for TAAR1 antagonist project, cell-based, fluorescence. shares compounds with TAAR1 antagonist. agonist counterscreen. activation, % at 3 µM. hit rate 18% among 2,400. AID 651953, 2012; in the data active means activation above about 12%;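 further: 0% = vehicle wells and 100% = saturating stimulus response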
TAAR1 ag counter: TAAR1 activation by candidate antagonists – cell-based, fluorescence, counter-screen for TAAR1 antagonist project. AID 651955, 2012. hit rate 2% among 2,400. shares compounds with TAAR1 antagonist. activation, % at 3 µM. hTAAR1 cell line, agonist mode; in the data active means activation above about 37%;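 further: CHO cells stably expressing TAAR1 with calcium dye readout; 0% = DMSO vehicle and 100% = full agonist response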
The depositor's hits bear a star; nt = no result shown.

SMILES	OXTR ag	OXTR potentiator	TAAR1 ag	TAAR1 antagonist	V1aR counter	nonsel antag count	TAAR1 antag conf	Ga16 nonsel ag	TAAR1 ag counter
O=C1/C(=C\c2ccco2)CCC/C1=C\c1ccco1	4	-6	7	11	11	nt	nt	nt	nt
COC(=O)[C@]12C[C@H](CC(=O)NCc3ccc(C)o3)C(=O)N(Cc3ccccc3)C1=C[C@H](C1CCCC1)O[C@@H]2C	nt	nt	-2	-38	nt	nt	nt	nt	nt
CC(Oc1ccccc1)C(=O)N1CCN(c2ccc(N3CCOCC3)nn2)CC1 (centres undefined)	1	2	0	-4	1	nt	nt	nt	nt
CC[C@]12c3[nH]c4ccccc4c3CCN1C(=O)C(CC(=O)NCCCn1ccnc1)C[C@@H]2C(=O)N1CCN(C(=O)c2ccco2)CC1 (some centres undefined)	1	-2	7	-5	1	nt	nt	nt	nt
CCn1c(=NC(=O)c2ccc(N3C(=O)CCC3=O)cc2)sc2c(OC)ccc(OC)c21	0	1	0	47	2	nt	nt	nt	nt
Cn1c(/C=C(\C#N)C(N)=S)ccc1-c1ccc(Br)cc1	nt	nt	10	67*	nt	25*	39	6	15
COc1ccc(NC(=O)N(C)C[C@@H]2Oc3cc(Br)ccc3S(=O)(=O)N([C@H](C)CO)C[C@H]2C)cc1	nt	nt	5	-7	nt	nt	nt	nt	nt
COc1cccc(C(=O)NCC(c2ccco2)N2CCc3ccccc3C2)c1 (centres undefined)	-2	-5	29	4	0	nt	nt	nt	nt
Cc1ccc(S(=O)(=O)N2[C@@H](c3ccc(Br)cc3)C(C(=O)O)=CC[C@H]2c2ccc(Cl)cc2)cc1	0	-8	4	68*	1	18	51*	2	4
CC(C)C(=O)NC(=S)Nc1ccccc1N1CCN(C(=O)c2ccccc2)CC1	0	-18	18	78*	2	38*	60*	14*	17
COc1cc(/C=C2/CCC/C(=C\c3cc(O)c(OC)c(Cl)c3)C2=O)cc(Cl)c1O	1	-26	12	58*	2	42*	40	11	18
COc1cc(CN2CCC(C(=O)NC(c3ccc(F)cc3)c3ccc4ccccc4n3)CC2)cc(OC)c1 (centres undefined)	nt	nt	14	-7	nt	nt	nt	nt	nt
C[C@H](CO)N1C[C@H](C)[C@H](CN(C)C(=O)C2CCCCC2)OCc2cnnn2CCCC1=O	nt	nt	4	-4	nt	nt	nt	nt	nt
Cc1cccc(OCC(=O)Nc2cccc(C(=O)NCC(C)C)c2)c1	4	-12	33	70*	9	10	22	7	11
CCS(=O)(=O)c1ccc(-c2csc(-c3ccccc3)n2)c(Cl)c1Cl	-1	-13	14	68*	0	24*	24	2	5
C[C@@H]1ON(C)[C@H]2C[C@H]3c4[nH]c5c(-c6ccc7c(c6)OCO7)cccc5c4CCN3C(=O)[C@@H]12	nt	nt	9	62*	nt	27*	45	7	5
CCN(CC)c1ncnc2c1cnn2Cc1ccc(Cl)cc1	5	-21	13	54*	3	27*	40	7	8
CCC1CN(C(=O)N2CCC(C(=O)Nc3ccccc3OC)CC2)c2ccccc2O1 (centres undefined)	4	-6	14	61*	7	22*	42	10	13
O=c1oc(Nc2cccc(F)c2)nc2ccccc12	1	-10	8	-13	0	nt	nt	nt	nt
COc1ccc(-c2c(C#N)c(SCc3c(C)noc3C)nc3c2C(=O)CC(C)(C)C3)cc1	0	-1	2	-8	0	nt	nt	nt	nt
CCc1ccc(NC(=O)C2=CC(c3ccc(OC)c(OC)c3)=NS(=O)(=O)N2C)cc1	2	-6	6	68*	8	33*	37	7	7
Cc1c(C(=O)N/N=C/c2ccncc2)no[n+]1[O-]	0	-4	4	-14	0	nt	nt	nt	nt
CC(=NO)C1CCC2C3CCC4CC(=NO)CCC4(C)C3C(C)(O)CC12C (centres undefined)	nt	nt	15	77*	nt	29*	52*	17*	18
CNC(=O)c1ccsc1NC(=O)C1CCN(S(=O)(=O)c2ccc(Cl)s2)CC1	1	-5	12	58*	1	29*	47	15*	30
O=C(Nc1ccc(N2CCOCC2)cc1N1CCOCC1)c1ccc([N+](=O)[O-])cc1Cl	0	-10	2	-15	-1	nt	nt	nt	nt
SMILES	OXTR ag	OXTR potentiator	TAAR1 ag	TAAR1 antagonist	V1aR counter	nonsel antag count	TAAR1 antag conf	Ga16 nonsel ag	TAAR1 ag counter
Cc1cc(C)c(C#N)c(N2CCN(CCOc3ccc(Cl)cc3)CC2)n1	-1	-8	9	57*	0	34*	31	6	3
COc1cccc(NC(=O)N2CCN(c3nc(-c4cccc(OC)c4)cs3)CC2)c1	0	-3	3	73*	1	35*	43	7	1
O=C(Nc1sc2c(c1C(=O)NCCO)CCCC2)c1ccco1	0	-3	-2	5	3	nt	nt	nt	nt
CC(=O)N(C)c1ccc(NC(=O)Nc2ccc(C)cc2)cc1	3	-13	26	57*	2	19	44	10	20
COc1ccc(C2=NOC(Cn3nc(C(=O)NCc4cccs4)cc3-c3ccccc3)C2)cc1 (centres undefined)	1	-14	16	77*	2	40*	51*	8	6
O=C(O)CC(Sc1ccc(Cl)cc1)C(=O)Nc1ccccc1 (centres undefined)	nt	nt	1	2	nt	nt	nt	nt	nt
CC(=O)n1cc([C@H]2C=C(C(=O)N3CCN(Cc4ccccc4)CC3)O[C@@H](OCc3ccc(CO)cc3)C2)c2ccccc21	6	-13	27	69*	3	35*	46	9	9
CCOc1ccc(C(=O)C(C)OC(=O)c2cnc(C)cn2)cc1 (centres undefined)	-1	0	1	-2	-1	nt	nt	nt	nt

Compound activity deposited in PubChem BioAssay by The Scripps Research Institute Molecular Screening Center.
